# High-throughput results from PubChem.
# CHO parental Ca: ATP-evoked calcium signal inhibitors, parental CHO, primary screen, counter-screen for OX1R antagonist project, cell-based, fluorescence, Fluo-8 calcium dye. AID 463079, 2010. 0.63% of 330,000 active. parental CHO-K1, ATP-induced calcium, Fluo-8 fluorescence. inhibition, % at 5.6 µM;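 active = inhibition above that plate's mean sample inhibition plus 3 SD, cut at about 26% in these data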;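 note: 0% = ATP-challenged DMSO wells and 100% = DMSO wells without ATP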
#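 Material: parental CHO cells / Compound: single nominal dose of 5.6 µM per compound / Signal: Fluo-8 fluorescence / Replicates: singlicate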
# OX1R antag-1: antagonists of human orexin 1 receptor (OX1R); Orexin/Hypocretin receptor type 1 (Homo sapiens), O43613; OX1R-expressing cells, FRET antagonist read-out; inhibition, % at 6.6 µM; 1.8% of 330,000 active; AID 485270, 2010; in the data active = inhibition mostly above about 38%, no sharp cut-off; inactive = mostly below about 40%;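 note: 0% = agonist challenge alone and 100% = reference antagonist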
# Target sequence (O43613 whole entry, looked up): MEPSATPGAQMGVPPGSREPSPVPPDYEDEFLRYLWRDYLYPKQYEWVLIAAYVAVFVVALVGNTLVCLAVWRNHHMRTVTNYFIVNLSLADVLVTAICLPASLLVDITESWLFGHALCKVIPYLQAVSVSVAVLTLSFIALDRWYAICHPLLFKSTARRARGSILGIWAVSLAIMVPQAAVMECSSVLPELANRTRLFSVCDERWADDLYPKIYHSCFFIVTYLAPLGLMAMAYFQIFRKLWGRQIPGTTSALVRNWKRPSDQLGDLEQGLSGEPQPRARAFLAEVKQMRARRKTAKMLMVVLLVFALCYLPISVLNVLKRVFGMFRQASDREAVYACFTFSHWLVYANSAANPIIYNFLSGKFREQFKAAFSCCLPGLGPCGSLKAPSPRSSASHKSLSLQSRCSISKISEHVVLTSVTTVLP
# MPTP block: mitochondrial permeability transition pore inhibitors, primary screen, biochemical, isolated mouse mitochondria, absorbance; Ca2+ swelling absorbance, 30 min; inhibition, % at 10 µM; 1.4% of 360,000 active;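 active = inhibition of 50% or more, scaled per plate between neutral and stimulator controls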;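 note: 0% = DMSO wells given calcium and 100% = 1 mM EGTA wells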
# OX1R antag-2: OX1R (HCRTR1) antagonists, primary screen, fluorescence, CHO/OX1R cells, Fluo-8 calcium, orexin A | Orexin/Hypocretin receptor type 1 (Homo sapiens), O43613 | Fluo-8 calcium fluorescence | 0.43% of 330,000 active | AID 434989, 2010 | inhibition, % at 5 µM;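 active = inhibition above its plate's threshold, mean inhibition of all tested compounds on the plate plus 3 SD, cut at about 37% in these data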;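 note: 0% = orexin A challenge wells and 100% = SB-334867-A antagonist wells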
# GPR7 antag: GPR7 receptor antagonists, primary screen, cell-based, fluorescence, single concentration; Neuropeptides B/W receptor type 1 (Homo sapiens), P48145; GPR7-expressing cells, fluorescence antagonist assay; inhibition, % at 4.4 µM; 1.1% of 290,000 active; AID 1861, 2009; in the data active = inhibition above about 16%, passing the limit was not always enough;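 note: cells stimulated with the agonist NPW; 0% = agonist with vehicle and 100% = vehicle without agonist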
# GPR7 antag cf: GPR7 receptor antagonists, confirmation, cell-based, fluorescence, single concentration; inhibition, % at 4.4 µM; AID 1952, 2009; 52% of 2,400 active; GPR7-expressing cells, calcium fluorescence antagonist mode; shares compounds with GPR7 antag; in the data active = inhibition above about 24%;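 note: stimulated with the GPR7 agonist NPW; 0% = agonist plus vehicle and 100% = vehicle alone without agonist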
# MCHR1 antagonist: MCHR1 antagonists in cells, counter-screen for GPR7 antagonist project, cell-based, fluorescence, human | AID 2148, 2009 | 62% of 2,400 active | inhibition, % at 4.4 µM | MCHR1-expressing cells, fluorescence antagonist assay | shares compounds with GPR7 antag;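 note: 0% = vehicle with agonist and 100% = vehicle without agonist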
# OX1R Fluo8 conf: OX1R (HCRTR1) antagonists, confirmation, fluorescence, CHO/OX1R cells, Fluo-8 calcium, orexin A; shares compounds with OX1R antag-2; orexin A calcium Fluo-8 fluorescence; inhibition, % at 5 µM; 38% of 1,100 active; AID 492963, 2010; in the data active = inhibition above about 29%;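 note: 0% = agonist challenge alone and 100% = reference antagonist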
# CHO Ca triplic: ATP-evoked calcium inhibition in parental CHO, counter-screen for OX1R antagonist project, cell-based, fluorescence, CHO-K1, triplicate; shares compounds with OX1R antag-2; ATP-induced calcium, Fluo-8 fluorescence; inhibition, % at 5.6 µM; 9.3% of 1,100 active;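 active = inhibition above a per-plate limit, the mean inhibition of that plate's test compounds plus 3 SD, cut at about 25% in these data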;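 note: 0% = ATP challenge with DMSO and 100% = DMSO without ATP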
# MPTP counter: fluorescence retest of MPTP screen hits in isolated mitochondria, single concentration; AID 624504, 2012; shares compounds with MPTP block; inhibition, % at 10 µM; 78% of 5,000 active; membrane potential, Rhodamine 123 fluorescence;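 note: 0% = DMSO vehicle and 100% = positive control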
# MPTP abs DR: mitochondrial permeability transition pore inhibitors, dose response, biochemical, absorbance, uHTS hits; IC50, µM; 58% of 780 active; AID 651561, 2012; isolated mitochondria swelling; shares compounds with MPTP block; in the data active = IC50 below about 20 µM
# MPTP cs DR: fluorescent counter-screen in isolated mitochondria, dose response, counter-screen for MPTP inhibitor project, biochemical, fluorescence, uHTS hits; 49% of 780 active; isolated mitochondria counterscreen, fluorescence read-out; IC50, µM; shares compounds with MPTP block; in the data active = IC50 below about 80 µM
# * = called active by the depositor; i = inactive; . = not tested or not shown. Only some compounds are listed: those with a hit (about 3.8% of all), similar ones and a draw of the others. Cut-off read from the data, not from the text of the source, unless noted: active = inhibition above about 22%; inactive = the rest.
SMILES,CHO parental Ca,OX1R antag-1,MPTP block,OX1R antag-2,GPR7 antag,GPR7 antag cf,MCHR1 antagonist,MPTP counter,others
NCc1csc(Nc2ncccn2)n1,.,.,0,.,.,.,.,.,
CN1CCCC(CN2c3ccccc3Sc3ccccc32)C1 (configuration not stated),8,24,82*,1,35*,51*,34*,-18,
Cc1cccc(NC(=S)NC2CC3CCCC(C2)N3Cc2ccccc2)c1C (configuration not stated),-14,7,-2,-24,-3,.,.,.,
CCOc1cc(CNCCSc2nnnn2C)cc(Br)c1OCc1ccccc1F,5,28,5,-4,1,.,.,.,
CC1Sc2ccc(S(=O)(=O)N3CCC(C(=O)Nc4ccc(Cl)cc4)CC3)cc2NC1=O (configuration not stated),54*,14,99*,22,61*,68*,70*,100*,
CCN(CC)c1ccc(/C=C/c2ccc3ccc(OC)cc3[n+]2CC)cc1,59*,33,64*,28,47*,65*,65*,63*,
Fc1ccc(NC(=S)NCCc2ccccc2)c(F)c1F,-10,10,77*,17,28*,8,55*,92*,
CCc1cccc2cc3c(N)c(C(=O)Nc4ccc(S(=O)(=O)N5CCCC5)cc4)sc3nc12,33,13,7,46,-1,.,.,.,OX1R Fluo8 conf=17;CHO Ca triplic=20
O=C(O)/C=C/C(=O)Nc1ccc(Cc2ccc(NC(=O)/C=C/C(=O)O)cc2)cc1,-7,11,2,-17,-14,.,.,.,
N=c1n(CCO)c2ccccc2n1CCOc1ccc(Cl)cc1Cl,9,18,87*,-14,31*,58*,43*,-4,MPTP abs DR=4*;MPTP cs DR=29*
Cc1cc(C)nc(/N=C(\N)Nc2ccc(OCCC(C)C)cc2)n1,68*,5,100*,94*,100*,97*,106*,91*,
CCOC(=O)C1=C[C@@H](c2ccccc2)N(S(=O)(=O)c2ccc(C)cc2)[C@H]1c1cccc(Cl)c1,.,.,2,.,.,.,.,.,
Cc1ccc(C(C)C)c(OCCNCc2ccccc2)c1,2,26,56*,-25,30*,21,68*,19,MPTP abs DR=4.6*;MPTP cs DR=15*
Cc1c(C(=O)N2CCN(c3ccccc3)CC2)sc2ncnc(N3CCN(c4ccccn4)CC3)c12,3,26,0,-6,5,.,.,.,
O=[N+]([O-])c1ccc(N2CCNCC2)c(S(=O)(=O)N2CCOCC2)c1,-6,27,-3,-5,-15,.,.,.,
CCCCN(CCCC)CC(O)CN(c1cc([N+](=O)[O-])ccc1OC)S(=O)(=O)c1ccccc1 (configuration not stated),-25,16,76*,-26,36*,41*,34*,-8,MPTP abs DR=>100;MPTP cs DR=57*
COc1cccc(CNCCc2c[nH]c3ccccc23)c1OCc1ccccc1,18,6,85*,10,56*,60*,67*,60*,
Cc1cc(C)nc(/N=C(\N)Nc2ccc(CC(=O)OC(C)C)cc2)n1,41*,17,50*,67*,97*,95*,97*,59*,
O=C(Nc1nc2ccccc2s1)C1CCN(S(=O)(=O)c2cc([N+](=O)[O-])ccc2Cl)CC1,80*,84*,95*,51*,32*,75*,75*,77*,
O=C(Nc1ccccc1)Nc1ncc([N+](=O)[O-])s1,.,.,88*,.,23*,20,53*,82*,
O=C(Nc1ccc2snnc2c1)Nc1cccc2ccccc12,27*,58*,106*,6,36*,40*,77*,69*,
CC(C)Cc1ccc(C(C)C(=O)Nc2ccccc2O)cc1 (configuration not stated),82*,29,90*,101*,69*,89*,94*,95*,
CCC[C@@H](CN[C@@H](CNC)[C@H](C)CC)NCC1CCC(C(C)(C)C)CC1 (some centres not stated),-8,23,94*,-27,47*,51*,64*,-22,MPTP abs DR=5.3*
O=C(Nc1ccccc1)C1Cc2ccccc2CN1C(=O)c1ccco1 (configuration not stated),-23,11,1,-26,5,.,.,.,
CCC(C)CCN1C(Nc2ccccc2)=NC[C@@H]1Cc1ccccc1 (some centres not stated),-25,14,1,-36,.,.,19,.,
SMILES,CHO parental Ca,OX1R antag-1,MPTP block,OX1R antag-2,GPR7 antag,GPR7 antag cf,MCHR1 antagonist,MPTP counter,others
Cc1cc(NC(=O)COC(=O)C(C)Oc2ccc(Cl)cc2Cl)no1 (configuration not stated),-22,20,0,-36,11,.,.,.,
C=CCC1(CC=C)CCCN1C(=O)c1cc(COc2cncc(Cl)c2)on1,65*,43,77*,31,38*,28*,52*,96*,
Cc1ccc(OCCCC(=O)N(C)CC(=O)Nc2ccccc2Br)cc1,-21,12,-2,-17,.,.,.,.,
Clc1ccc(OCCOCCN2CCc3ccccc3C2)c(Cl)c1,-12,13,100*,-16,30*,17,30*,-6,MPTP abs DR=i;MPTP cs DR=31*
N#CCN(N=Nc1ccccc1)c1ccccc1,-3,22,1,-18,-2,.,.,.,
N#Cc1ccc(NC(=O)Nc2ccc(Cl)cc2)cc1,75*,100*,105*,68*,30*,58*,57*,89*,
CC(C)[C@@H]1CC[C@@H](C)C[C@H]1OC(=O)C[n+]1cc(-c2ccc(Cl)cc2)n2c1CCCCC2,10,7,64*,9,58*,65*,83*,86*,
